Assay results reported in ChEMBL document CHEMBL1124988, “Synthesis and antimicrobial and cytotoxic activities of pyrrole-containing analogues of trichostatin A” (J Med Chem, 1990).
Converted amounts (≈) assume the structure as drawn.

Key:
unidentified adenovirus = experiment: Effective dose required for antiviral activity against adeno virus; type: functional; conditions: read-out: ED50 (the source's name)
Method in brief: (§1)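 Plaque-reduction assay in Vero cells. Dose-response lines were drawn by linear regression, and ED50 is the concentration giving 50% fewer plaques than untreated, virus-infected controls.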

Human alphaherpesvirus 1 = experiment: Effective dose required for antiviral activity against HSV-1 virus; type: functional; conditions: read-out: ED50 (the source's name); method in brief: as §1
[1] = test system: Vesicular stomatitis virus; experiment: Effective dose required for antiviral activity against VSV virus; type: functional; conditions: read-out: ED50 (the source's name)
[2] = Toxic dose that reduced by 50% the number of cells with respect to untreated controls.; type: toxicity, cell-based; conditions: chlorocebus sabaeus, Vero cells; read-out: TD50 (the source's name)
Method in brief: (§2)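 Exponentially growing Vero cells were exposed to a range of compound concentrations for three cell cycles (3 days) at 37 °C in 5% CO2. Viable cells were counted by hemocytometer in duplicate samples. MNTD is the highest concentration still allowing exponential growth. TD50 is the concentration halving cell number versus untreated controls.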

Vaccinia virus = experiment: Effective dose required for antiviral activity against Vaccinia virus; type: functional; conditions: Orthopoxvirus vaccinia; read-out: ED50 (the source's name)
[3] = test system: African swine fever virus; experiment: Effective dose required for antiviral activity against ASFV virus; type: functional; conditions: read-out: ED50 (the source's name)
Vero = experiment: Maximum nontoxic dose that allow exponential cell growth for three cell cycles; type: functional, Chlorocebus sabaeus; method in brief: as §2

Compound: COc1ccc(C(=O)c2cc(/C=C/C(=O)O)n(C)c2)cc1
- EC50 (unidentified adenovirus): 250 µg/mL (≈ 876 µM)
- EC50 (Human alphaherpesvirus 1): > 500 µg/mL
- EC50 [1]: 1000 µg/mL (≈ 3510 µM)
- CC50 [2]: > 500 µg/mL
- EC50 (Vaccinia virus): 500 µg/mL (≈ 1750 µM)
- EC50 [3]: 350 µg/mL (≈ 1230 µM)
- MNTD (Vero): 500 µg/mL

Compound: Cn1cc(C(=O)c2ccccc2)cc1/C=C/C(=O)O
- EC50 (unidentified adenovirus): 250 µg/mL (≈ 979 µM)
- EC50 (Human alphaherpesvirus 1): > 500 µg/mL
- EC50 [1]: 500 µg/mL (≈ 1960 µM)
- CC50 [2]: > 250 µg/mL
- EC50 (Vaccinia virus): > 500 µg/mL
- EC50 [3]: 250 µg/mL (≈ 979 µM)
- MNTD (Vero): 250 µg/mL

Compound: CCOC(=O)/C=C/c1cc(C(=O)c2ccc(OC)cc2)cn1C
- EC50 (unidentified adenovirus): 4 µg/mL (≈ 12.8 µM)
- EC50 (Human alphaherpesvirus 1): 15 µg/mL (≈ 47.9 µM)
- EC50 [1]: 15 µg/mL (≈ 47.9 µM)
- CC50 [2]: 15 µg/mL (≈ 47.9 µM)
- EC50 (Vaccinia virus): 20 µg/mL (≈ 63.8 µM)
- EC50 [3]: 8 µg/mL (≈ 25.5 µM)
- MNTD (Vero): 8 µg/mL

Compound: Cn1cc(C(=O)c2ccc(N)cc2)cc1/C=C/C(=O)O
- EC50 (unidentified adenovirus): 1000 µg/mL (≈ 3700 µM)
- EC50 (Human alphaherpesvirus 1): > 1000 µg/mL
- EC50 [1]: > 1000 µg/mL
- CC50 [2]: > 1000 µg/mL
- EC50 (Vaccinia virus): 1000 µg/mL (≈ 3700 µM)
- EC50 [3]: 250 µg/mL (≈ 925 µM)
- MNTD (Vero): >1000 µg/mL

Compound: Nc1nc2c(ncn2COCCO)c(=O)[nH]1 [ACYCLOVIR]
- EC50 (Human alphaherpesvirus 1): 0.02 µg/mL (≈ 0.0888 µM)
- EC50 [1]: > 40 µg/mL
- CC50 [2]: 240 µg/mL (≈ 1070 µM)
- EC50 (Vaccinia virus): > 110 µg/mL
- EC50 [3]: 40 µg/mL (≈ 178 µM)
- MNTD (Vero): 40 µg/mL

Compound: CN(C)c1ccc(C(=O)c2cc(/C=C/C(=O)O)n(C)c2)cc1
- EC50 (unidentified adenovirus): 125 µg/mL (≈ 419 µM)
- EC50 (Human alphaherpesvirus 1): > 250 µg/mL
- EC50 [1]: > 500 µg/mL
- CC50 [2]: > 250 µg/mL
- EC50 (Vaccinia virus): > 250 µg/mL
- EC50 [3]: > 250 µg/mL
- MNTD (Vero): 125 µg/mL

Compound: Cn1cc(C(=O)c2ccccc2)cc1/C=C/C(=O)NO
- EC50 (unidentified adenovirus): > 30 µg/mL
- EC50 (Human alphaherpesvirus 1): > 30 µg/mL
- EC50 [1]: > 30 µg/mL
- CC50 [2]: 30 µg/mL (≈ 111 µM)
- EC50 (Vaccinia virus): > 30 µg/mL
- EC50 [3]: > 30 µg/mL
- MNTD (Vero): 15 µg/mL

Compound: Cn1cc(C(=O)c2ccc(-n3ccnc3)cc2)cc1/C=C/C(=O)O
- EC50 (unidentified adenovirus): 250 µg/mL (≈ 778 µM)
- EC50 (Human alphaherpesvirus 1): > 250 µg/mL
- EC50 [1]: 250 µg/mL (≈ 778 µM)
- CC50 [2]: > 250 µg/mL
- EC50 (Vaccinia virus): > 250 µg/mL
- EC50 [3]: 250 µg/mL (≈ 778 µM)
- MNTD (Vero): 125 µg/mL

Compound: Cn1cc(C(=O)c2ccc([N+](=O)[O-])cc2)cc1/C=C/C(=O)O
- EC50 (unidentified adenovirus): 50 µg/mL (≈ 167 µM)
- EC50 (Human alphaherpesvirus 1): 50 µg/mL (≈ 167 µM)
- EC50 [1]: > 100 µg/mL
- CC50 [2]: 60 µg/mL (≈ 200 µM)
- EC50 (Vaccinia virus): 15 µg/mL (≈ 50 µM)
- EC50 [3]: 50 µg/mL (≈ 167 µM)
- MNTD (Vero): 15 µg/mL

Compound: Cn1cc(C(=O)c2ccc(F)cc2)cc1/C=C/C(=O)O
- EC50 (unidentified adenovirus): 50 µg/mL (≈ 183 µM)
- EC50 (Human alphaherpesvirus 1): 60 µg/mL (≈ 220 µM)
- EC50 [1]: > 50 µg/mL
- CC50 [2]: 60 µg/mL (≈ 220 µM)
- EC50 (Vaccinia virus): 100 µg/mL (≈ 366 µM)
- EC50 [3]: 30 µg/mL (≈ 110 µM)
- MNTD (Vero): 15 µg/mL

Compound: Cn1cc(C(=O)c2ccc(Cl)cc2)cc1/C=C/C(=O)O
- EC50 (unidentified adenovirus): > 500 µg/mL
- EC50 (Human alphaherpesvirus 1): 500 µg/mL (≈ 1730 µM)
- EC50 [1]: 250 µg/mL (≈ 863 µM)
- CC50 [2]: 125 µg/mL (≈ 431 µM)
- EC50 (Vaccinia virus): 100 µg/mL (≈ 345 µM)
- EC50 [3]: > 250 µg/mL
- MNTD (Vero): 30 µg/mL

Compound: CCOC(=O)/C=C/c1cc(C(=O)c2ccccc2)cn1C
- EC50 (unidentified adenovirus): 30 µg/mL (≈ 106 µM)
- EC50 (Human alphaherpesvirus 1): 30 µg/mL (≈ 106 µM)
- EC50 [1]: 30 µg/mL (≈ 106 µM)
- CC50 [2]: 4 µg/mL (≈ 14.1 µM)
- EC50 (Vaccinia virus): 30 µg/mL (≈ 106 µM)
- EC50 [3]: 30 µg/mL (≈ 106 µM)
- MNTD (Vero): 2 µg/mL

Compound: CCOC(=O)/C=C/c1cc(C(=O)c2ccc(-n3ccnc3)cc2)cn1C
- EC50 (unidentified adenovirus): 15 µg/mL (≈ 42.9 µM)
- EC50 (Human alphaherpesvirus 1): 500 µg/mL (≈ 1430 µM)
- EC50 [1]: 500 µg/mL (≈ 1430 µM)
- CC50 [2]: 30 µg/mL (≈ 85.9 µM)
- EC50 (Vaccinia virus): > 500 µg/mL
- EC50 [3]: 30 µg/mL (≈ 85.9 µM)
- MNTD (Vero): 15 µg/mL

Compound: CCOC(=O)/C=C/c1cc(C(=O)c2ccc(N(C)C)cc2)cn1C
- EC50 (unidentified adenovirus): 15 µg/mL (≈ 46 µM)
- EC50 (Human alphaherpesvirus 1): 15 µg/mL (≈ 46 µM)
- EC50 [1]: 8 µg/mL (≈ 24.5 µM)
- CC50 [2]: 4 µg/mL (≈ 12.3 µM)
- EC50 (Vaccinia virus): 15 µg/mL (≈ 46 µM)
- EC50 [3]: 8 µg/mL (≈ 24.5 µM)
- MNTD (Vero): 2 µg/mL

Compound: CCOC(=O)/C=C/c1cc(C(=O)c2ccc([N+](=O)[O-])cc2)cn1C
- EC50 (Human alphaherpesvirus 1): 125 µg/mL (≈ 381 µM)
- CC50 [2]: 8 µg/mL (≈ 24.4 µM)
- EC50 (Vaccinia virus): 60 µg/mL (≈ 183 µM)
- EC50 [3]: 60 µg/mL (≈ 183 µM)
- MNTD (Vero): 2 µg/mL

Compound: Cc1ccc(C(=O)c2ccn(/C=C/C(=O)O)c2)cc1
- EC50 (unidentified adenovirus): 60 µg/mL (≈ 235 µM)
- EC50 (Human alphaherpesvirus 1): 100 µg/mL (≈ 392 µM)
- EC50 [1]: > 125 µg/mL
- CC50 [2]: 125 µg/mL (≈ 490 µM)
- EC50 (Vaccinia virus): 100 µg/mL (≈ 392 µM)
- EC50 [3]: 8 µg/mL (≈ 31.3 µM)
- MNTD (Vero): 30 µg/mL

Compound: Cn1cc(C(=O)c2ccc([N+](=O)[O-])cc2)cc1/C=C/C(=O)NO
- EC50 (unidentified adenovirus): 25 µg/mL (≈ 79.3 µM)
- EC50 (Human alphaherpesvirus 1): 15 µg/mL (≈ 47.6 µM)
- EC50 [1]: > 50 µg/mL
- CC50 [2]: 30 µg/mL (≈ 95.2 µM)
- EC50 (Vaccinia virus): 15 µg/mL (≈ 47.6 µM)
- EC50 [3]: 25 µg/mL (≈ 79.3 µM)
- MNTD (Vero): 15 µg/mL

Compound: Nc1ncnc2c1ncn2[C@@H]1O[C@H](CO)[C@@H](O)[C@@H]1O [VIDARABINE]
- EC50 (Human alphaherpesvirus 1): 10 µg/mL (≈ 37.4 µM)
- EC50 [1]: > 10 µg/mL
- CC50 [2]: 10 µg/mL (≈ 37.4 µM)
- EC50 (Vaccinia virus): 16 µg/mL (≈ 59.9 µM)
- EC50 [3]: 40 µg/mL (≈ 150 µM)
- MNTD (Vero): 6 µg/mL

Compound: CCOC(=O)/C=C/c1cc(C(=O)c2ccc(Cl)cc2)cn1C
- EC50 (unidentified adenovirus): 30 µg/mL (≈ 94.4 µM)
- EC50 (Human alphaherpesvirus 1): 350 µg/mL (≈ 1100 µM)
- EC50 [1]: > 1000 µg/mL
- CC50 [2]: 500 µg/mL (≈ 1570 µM)
- EC50 (Vaccinia virus): 500 µg/mL (≈ 1570 µM)
- EC50 [3]: > 500 µg/mL
- MNTD (Vero): 250 µg/mL

Compound: Cn1cc(C(=O)c2ccc(F)cc2)cc1/C=C/C(=O)NO
- EC50 (unidentified adenovirus): > 50 µg/mL
- EC50 (Human alphaherpesvirus 1): 10 µg/mL (≈ 34.7 µM)
- EC50 [1]: > 50 µg/mL
- CC50 [2]: 15 µg/mL (≈ 52 µM)
- EC50 (Vaccinia virus): 15 µg/mL (≈ 52 µM)
- EC50 [3]: 12 µg/mL (≈ 41.6 µM)
- MNTD (Vero): 8 µg/mL

Compound: Cn1cc(C(=O)c2ccc(Cl)cc2)cc1/C=C/C(=O)NO
- EC50 (unidentified adenovirus): 15 µg/mL (≈ 49.2 µM)
- EC50 (Human alphaherpesvirus 1): 30 µg/mL (≈ 98.4 µM)
- EC50 [1]: > 30 µg/mL
- CC50 [2]: 30 µg/mL (≈ 98.4 µM)
- EC50 (Vaccinia virus): 30 µg/mL (≈ 98.4 µM)
- EC50 [3]: 20 µg/mL (≈ 65.6 µM)
- MNTD (Vero): 15 µg/mL

Compound: CCOC(=O)/C=C/c1cc(C(=O)c2ccc(F)cc2)cn1C
- EC50 (unidentified adenovirus): 50 µg/mL (≈ 166 µM)
- EC50 (Human alphaherpesvirus 1): 10 µg/mL (≈ 33.2 µM)
- EC50 [1]: 50 µg/mL (≈ 166 µM)
- CC50 [2]: 15 µg/mL (≈ 49.8 µM)
- EC50 (Vaccinia virus): 10 µg/mL (≈ 33.2 µM)
- EC50 [3]: 10 µg/mL (≈ 33.2 µM)
- MNTD (Vero): 4 µg/mL
